How the values were obtained:
Assay type in all cases: ADME
[1] = Inhibition of CYP2B6 variant in human liver microsomes harboring CYP2B6*6/*6 genotype assessed as 8-hydroxyefavirenz formation using efavirenz as substrate after 15 mins by LC/MS/MS analysis
[2] = Inhibition of CYP2B6 variant in human liver microsomes harboring CYP2B6*1/*1 genotype assessed as 8-hydroxyefavirenz formation using efavirenz as substrate after 15 mins by LC/MS/MS analysis
[3] = Drug metabolism in microsomes expressing CYP2B6.6 (unknown origin) assessed as enzyme-mediated 8-hydroxyefavirenz metabolite formation after 15 mins by HPLC/UV system in absence of Cyt b5 coexpression; conditions: human, 0.25 h
Procedure, shortened: (§1)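 Microsomes with cDNA-expressed CYP2B6.1 or CYP2B6.6 plus POR, no Cyt b5 (15 pmol P450). Efavirenz 1–200 µM in 200 mM phosphate pH 7.4 with NADPH-regenerating system, 15 min at 37°C. 8-hydroxyefavirenz by HPLC, rate per pmol P450.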

[4] = Drug metabolism in microsomes expressing CYP2B6.6 (unknown origin) assessed as enzyme-mediated 8-hydroxyefavirenz metabolite formation measured per pmol of P450 after 15 mins by HPLC/UV system in presence of Cyt b5 coexpression; conditions: human, 0.25 h
Procedure, shortened: (§2)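 cDNA-expressed CYP2B6.1 or CYP2B6.6 microsomes coexpressing POR and Cyt b5 (15 pmol), with efavirenz 1–200 µM, NADPH-regenerating system and pH 7.4 phosphate buffer, 15 min at 37°C. 8-hydroxyefavirenz by HPLC, rate per pmol P450. Kinetic constants from single-site Michaelis-Menten fit; three replicates, mean ± S.D.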

[5] = Drug metabolism in human liver microsomes harboring CYP2B6*1/*6 genotype assessed as intrinsic clearance for CYP2B6 variant-mediated 8-hydroxyefavirenz metabolite formation measured per mg protein after 15 mins by LC/MS/MS analysis; conditions: 0.25 h
Procedure, shortened: (§3)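 Genotyped human liver microsomes (5 donors per genotype), 0.25 mg/ml, with efavirenz 1–200 µM in 200 mM potassium phosphate pH 7.4. Prewarmed 5 min at 37°C, started with NADPH-regenerating system, 15 min, stopped on ice with acetonitrile. 8-hydroxyefavirenz measured by LC/MS/MS, duplicate incubations. Km and Vmax from single-site Michaelis-Menten nonlinear fit; Clint = Vmax/Km; mean ± S.D. across 5 HLMs.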

[6] = Drug metabolism in microsomes expressing CYP2B6.1 (unknown origin) assessed as enzyme-mediated 8-hydroxyefavirenz metabolite formation measured per pmol of P450 after 15 mins by HPLC/UV system in presence of Cyt b5 coexpression; conditions: human, 0.25 h; procedure, shortened: as §2
[7] = Drug metabolism in human liver microsomes harboring CYP2B6*1/*1 genotype assessed as CYP2B6 variant-mediated 8-hydroxyefavirenz metabolite formation measured per mg protein after 15 mins by LC/MS/MS analysis; conditions: 0.25 h; procedure, shortened: as §3
[8] = Drug metabolism in human liver microsomes harboring CYP2B6*1/*1 genotype assessed as CYP2B6 variant-mediated 8-hydroxyefavirenz metabolite formation after 15 mins by LC/MS/MS analysis; conditions: 0.25 h; procedure, shortened: as §3
[9] = Drug metabolism in human liver microsomes harboring CYP2B6*6/*6 genotype assessed as CYP2B6 variant-mediated 8-hydroxyefavirenz metabolite formation measured per mg protein after 15 mins by LC/MS/MS analysis; conditions: 0.25 h; procedure, shortened: as §3
[10] = Drug metabolism in human liver microsomes harboring CYP2B6*1/*6 genotype assessed as CYP2B6 variant-mediated 8-hydroxyefavirenz metabolite formation measured per mg protein after 15 mins by LC/MS/MS analysis; conditions: 0.25 h; procedure, shortened: as §3
[11] = Drug metabolism in microsomes expressing CYP2B6.6 (unknown origin) assessed as enzyme-mediated 8-hydroxyefavirenz metabolite formation after 15 mins by HPLC/UV system in presence of Cyt b5 coexpression; conditions: human, 0.25 h; procedure, shortened: as §2
[12] = Drug metabolism in human liver microsomes harboring CYP2B6*1/*6 genotype assessed as CYP2B6 variant-mediated 8-hydroxyefavirenz metabolite formation after 15 mins by LC/MS/MS analysis; conditions: 0.25 h; procedure, shortened: as §3
[13] = Drug metabolism in human liver microsomes harboring CYP2B6*6/*6 genotype assessed as CYP2B6 variant-mediated 8-hydroxyefavirenz metabolite formation after 15 mins by LC/MS/MS analysis; conditions: 0.25 h; procedure, shortened: as §3
[14] = Drug metabolism in microsomes expressing CYP2B6.1 (unknown origin) assessed as enzyme-mediated 8-hydroxyefavirenz metabolite formation measured per pmol of P450 after 15 mins by HPLC/UV system in absence of Cyt b5 coexpression; conditions: human, 0.25 h; procedure, shortened: as §1
[15] = Drug metabolism in human liver microsomes harboring CYP2B6*1/*1 genotype assessed as intrinsic clearance for CYP2B6 variant-mediated 8-hydroxyefavirenz metabolite formation measured per mg protein after 15 mins by LC/MS/MS analysis; conditions: 0.25 h; procedure, shortened: as §3
[16] = Drug metabolism in microsomes expressing CYP2B6.6 (unknown origin) assessed as enzyme-mediated 8-hydroxyefavirenz metabolite formation measured per pmol of P450 after 15 mins by HPLC/UV system in absence of Cyt b5 coexpression; conditions: human, 0.25 h; procedure, shortened: as §1
[17] = Drug metabolism in microsomes expressing CYP2B6.1 (unknown origin) assessed as enzyme-mediated 8-hydroxyefavirenz metabolite formation after 15 mins by HPLC/UV system in presence of Cyt b5 coexpression; conditions: human, 0.25 h; procedure, shortened: as §2
[18] = Drug metabolism in human liver microsomes harboring CYP2B6*6/*6 genotype assessed as intrinsic clearance for CYP2B6 variant-mediated 8-hydroxyefavirenz metabolite formation measured per mg protein after 15 mins by LC/MS/MS analysis; conditions: 0.25 h; procedure, shortened: as §3
[19] = Drug metabolism in microsomes expressing CYP2B6.1 (unknown origin) assessed as enzyme-mediated 8-hydroxyefavirenz metabolite formation after 15 mins by HPLC/UV system in absence of Cyt b5 coexpression; conditions: human, 0.25 h; procedure, shortened: as §1
[20] = Inhibition of CYP2B6 variant in human liver microsomes harboring CYP2B6*1/*6 genotype assessed as 8-hydroxyefavirenz formation using efavirenz as substrate after 15 mins by LC/MS/MS analysis

| Km [3] [µM] | Vmax [4] [pmol/min] | CLH [5] [µL/min/mg] | Vmax [6] [pmol/min] | Vmax [7] [pmol/min] | Km [8] [µM] | Vmax [9] [pmol/min] | Vmax [10] [pmol/min] | Km [11] [µM] | Km [12] [µM] | Km [13] [µM] | Vmax [14] [pmol/min] | CLH [15] [µL/min/mg] | Vmax [16] [pmol/min] | Km [17] [µM] | CLH [18] [µL/min/mg] | Km [19] [µM] | SMILES | IC50 [1] [nM] | IC50 [2] [nM] | Ki [20] [nM] |
| --- | --- | --- | --- | --- | --- | --- | --- | --- | --- | --- | --- | --- | --- | --- | --- | --- | --- | --- | --- | --- |
| – | – | – | – | – | – | – | – | – | – | – | – | – | – | – | – | – | COC(=O)[C@H](c1ccccc1Cl)N1CCc2sccc2C1 [CLOPIDOGREL] | 50 | 140 | – |
| 8.8 | 0.95 | 6.4 | 1.02 | 87.1 | 11.2 | 25 | 100.6 | 6.2 | 15.2 | 24 | 1.21 | 14.5 | 1.61 | 3.4 | 2.4 | 3.2 | O=C1Nc2ccc(Cl)cc2[C@@](C#CC2CC2)(C(F)(F)F)O1 [EFAVIRENZ] | – | – | – |
| – | – | – | – | – | – | – | – | – | – | – | – | – | – | – | – | – | C[C@@H](c1ncncc1F)[C@](O)(Cn1cncn1)c1ccc(F)cc1F [VORICONAZOLE] | 160 | 400 | 1550 |

Reference: ChEMBL document CHEMBL3526074, “Effects of the CYP2B6*6 allele on catalytic properties and inhibition of CYP2B6 in vitro: implication for the mechanism of reduced efavirenz metabolism and other CYP2B6 substrates in vivo” (Drug Metab Dispos, 2012)
